Results from different studies.
Each line is one published result; the experiments were not run side by side.
Tyrosine-protein phosphatase YopH: Tyrosine-protein phosphatase YopH (Yersinia enterocolitica, UniProt P15273)
DRD1: D(1A) dopamine receptor (DRD1, Homo sapiens, UniProt P21728)

Structure (SMILES)	target	assay	setting	measurement	value
CN(C)c1ccc(/C=C/c2cc(/C=C/c3ccc(N(C)C)cc3)n3n[n+](C)nc3n2)cc1	Tyrosine-protein phosphatase YopH	enzyme activity, inhibitor	–	IC50	4.44 µM
[Na+].[Na+].[Na+].[O]=[V]([O-])([O-])[O-]	Tyrosine-protein phosphatase YopH	enzyme activity, inhibitor	–	Ki	1.58 µM
O=C(O)c1cc(-c2ccc([C@@H]3C[C@@H]4C[C@H]3CN4)cc2)c2ccc(-c3ccc(C(F)(F)F)cc3)cc2c1	DRD1	cell-free assay, radioligand	–	Ki	1.4 to 2.2 µM
C[C@H](N)Cc1ccccc1	Neuronal acetylcholine receptor subunit alpha-7 (Chrna7, Mus musculus, UniProt P49582)	ligand displacement, radioligand	cell membranes	Ki	49.7 µM
CC(C)CCC[C@@H](C)[C@H]1CC[C@H]2[C@@H]3CC=C4C[C@@H](O)CC[C@]4(C)[C@H]3CC[C@]12C	hly (Listeria monocytogenes, UniProt P13128)	binding	pH 5.5	Kd	0.296 µM
CC=C1[C@H]2C=C(C)C[C@]1(N)c1cc(O)c(=O)[nH]c1C2	Cholinesterase (BCHE, Equus caballus, UniProt P81908)	enzyme activity, inhibitor, Ellman	–	IC50	155 µM
NNC(=O)c1ccncc1	Adenosylmethionine-8-amino-7-oxononanoate aminotransferase (Mycobacterium tuberculosis, UniProt P9WQ81)	enzyme activity, inhibitor	–	Ki	> 100 µM
CNC(C)C(=O)c1ccccc1 (racemic)	Sodium-dependent serotonin transporter (SLC6A4, Homo sapiens, UniProt P31645)	calcium signal, agonist, fluorescence	–	EC50	24.8 µM
O=C(O)c1cc(-c2ccc([C@H]3C[C@H]4C[C@@H]3NC4=O)cc2)c2ccc(-c3ccc(C(F)(F)F)cc3)cc2c1	DRD1	cell-free assay, radioligand	–	Ki	1.4 to 2.2 µM
